Source: ChEMBL document CHEMBL1137740, “Design, cytotoxic and fluorescent properties of novel N-phosphorylalkyl substituted E,E-3,5-bis(arylidene)piperid-4-ones” (Eur J Med Chem, 2009)
pIC50: −log10 of the molar value.

Legend:
[1] = Cytotoxicity against human Caov3 cells after 72 hrs by MTT assay; type: functional, cell-based; conditions: Caov-3, 72 h
In short: (§1)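 Cells grown in RPMI-1640 with 10% FBS, 2 mM L-glutamine and gentamicin. Seeded at 1×10^4 cells/well and allowed to attach overnight at 37 °C, 5% CO2. Compounds dissolved in DMSO and diluted into FBS-free medium, tested at 5×10^-5, 10^-5, 10^-6 and 10^-7 M. After 72 h, MTT added for 3 h at 37 °C. Formazan dissolved in DMSO and OD read at 590 nm. Viability expressed versus untreated controls, triplicates. IC50 determined graphically; melphalan as positive control.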

SK-OV-3 [2] = assay: Cytotoxicity against human Scov3 cells after 72 hrs by MTT assay; type: functional, cell-based; conditions: SK-OV-3, 72 h; in short: as §1
A549 [3] = assay: Cytotoxicity against human A549 cells after 72 hrs by MTT assay; type: functional, cell-based; conditions: A549, 72 h; in short: as §1
PC-3 [4] = assay: Cytotoxicity against human PC3 cells after 72 hrs by MTT assay; type: functional, cell-based; conditions: PC-3, 72 h; in short: as §1
[5] = Cytotoxicity against human Caov3 cells at 50 uM after 72 hrs by MTT assay; type: functional; conditions: Caov-3, 72 h
SK-OV-3 [6] = assay: Cytotoxicity against human Scov3 cells at 50 uM after 72 hrs by MTT assay; type: functional; conditions: SK-OV-3, 72 h
PC-3 [7] = assay: Cytotoxicity against human PC3 cells at 50 uM after 72 hrs by MTT assay; type: functional; conditions: PC-3, 72 h
A549 [8] = assay: Cytotoxicity against human A549 cells at 50 uM after 72 hrs by MTT assay; type: functional; conditions: A549, 72 h

SMILES | pIC50 [1] | pIC50 (SK-OV-3 [2]) | pIC50 (A549 [3]) | pIC50 (PC-3 [4]) | inhibition at 50 µM [5] [%] | inhibition at 50 µM (SK-OV-3 [6]) [%] | inhibition at 50 µM (PC-3 [7]) [%] | inhibition at 50 µM (A549 [8]) [%]
O=C1/C(=C/c2ccc([N+](=O)[O-])cc2)CNC/C1=C\c1ccc([N+](=O)[O-])cc1 | 5.99 | 5.60 | 6.40 | 5.81 |  |  |  | 
O=C1/C(=C/c2ccc(F)cc2)CNC/C1=C\c1ccc(F)cc1 |  | 5.19 | 6.10 | 5.22 | < 50 |  |  | 
CN(C)c1ccc(/C=C2\CNC/C(=C\c3ccc(N(C)C)cc3)C2=O)cc1 |  | 4.85 | 5.85 | 4.82 | < 50 |  |  | 
CCOP(=O)(CCCN1C/C(=C\c2ccc(N(C)C)cc2)C(=O)/C(=C/c2ccc(N(C)C)cc2)C1)OCC |  |  |  |  | < 50 | < 50 | < 50 | < 50
CCOP(=O)(CCCCN1C/C(=C\c2ccc(N(C)C)cc2)C(=O)/C(=C/c2ccc(N(C)C)cc2)C1)OCC |  |  |  |  | < 50 | < 50 | < 50 | < 50
CCOP(=O)(CCN1C/C(=C\c2ccc(N(C)C)cc2)C(=O)/C(=C/c2ccc(N(C)C)cc2)C1)OCC |  |  |  |  | < 50 | < 50 | < 50 | < 50
CCOP(=O)(CCN1C/C(=C\c2ccc([N+](=O)[O-])cc2)C(=O)/C(=C/c2ccc([N+](=O)[O-])cc2)C1)OCC | 5.30 | 5.70 | 6.00 | 5.88 |  |  |  | 
CCOP(=O)(CCCN1C/C(=C\c2ccc([N+](=O)[O-])cc2)C(=O)/C(=C/c2ccc([N+](=O)[O-])cc2)C1)OCC | 5.25 | 6.05 | 5.15 | 6.15 |  |  |  | 
CCOP(=O)(CN1C/C(=C\c2ccc(N(C)C)cc2)C(=O)/C(=C/c2ccc(N(C)C)cc2)C1)OCC |  |  |  | 4.52 | < 50 | < 50 |  | < 50
CCOP(=O)(CN1C/C(=C\c2ccc(F)cc2)C(=O)/C(=C/c2ccc(F)cc2)C1)OCC | 4.99 | 5.68 | 5.09 | 5.52 |  |  |  | 
CCOP(=O)(CN1C/C(=C\c2ccc([N+](=O)[O-])cc2)C(=O)/C(=C/c2ccc([N+](=O)[O-])cc2)C1)OCC | 5.30 | 5.82 | 6.00 | 5.85 |  |  |  | 
CCOP(=O)(CCCN1C/C(=C\c2ccc(F)cc2)C(=O)/C(=C/c2ccc(F)cc2)C1)OCC | 5.07 | 5.55 | 5.04 | 5.74 |  |  |  | 
CCOP(=O)(CCN1C/C(=C\c2ccc(F)cc2)C(=O)/C(=C/c2ccc(F)cc2)C1)OCC | 5.00 | 5.79 | 5.99 | 5.40 |  |  |  | 
CCOP(=O)(CCCCN1C/C(=C\c2ccc([N+](=O)[O-])cc2)C(=O)/C(=C/c2ccc([N+](=O)[O-])cc2)C1)OCC | 6.00 | 5.39 | 5.52 | 5.92 |  |  |  | 
N[C@@H](Cc1ccc(N(CCCl)CCCl)cc1)C(=O)O [MELPHALAN] | 4.70 | 4.22 | 4.30 | 4.15 |  |  |  | 
